Measurements published in ChEMBL document CHEMBL1125338, “Synthesis, chemical, and biological properties of vinylogous hydroxamic acids: dual inhibitors of 5-lipoxygenase and IL-1 biosynthesis” (J Med Chem, 1992).

Columns and labels:
[1] = target: T1, Polyunsaturated fatty acid 5-lipoxygenase (Rattus norvegicus, UniProt P12527); experiment: inhibitory activity against 5-lipoxygenase in rat basophilic leukemia cell line.; format: cell-based, RBL-1
T1 sequence (P12527 whole entry): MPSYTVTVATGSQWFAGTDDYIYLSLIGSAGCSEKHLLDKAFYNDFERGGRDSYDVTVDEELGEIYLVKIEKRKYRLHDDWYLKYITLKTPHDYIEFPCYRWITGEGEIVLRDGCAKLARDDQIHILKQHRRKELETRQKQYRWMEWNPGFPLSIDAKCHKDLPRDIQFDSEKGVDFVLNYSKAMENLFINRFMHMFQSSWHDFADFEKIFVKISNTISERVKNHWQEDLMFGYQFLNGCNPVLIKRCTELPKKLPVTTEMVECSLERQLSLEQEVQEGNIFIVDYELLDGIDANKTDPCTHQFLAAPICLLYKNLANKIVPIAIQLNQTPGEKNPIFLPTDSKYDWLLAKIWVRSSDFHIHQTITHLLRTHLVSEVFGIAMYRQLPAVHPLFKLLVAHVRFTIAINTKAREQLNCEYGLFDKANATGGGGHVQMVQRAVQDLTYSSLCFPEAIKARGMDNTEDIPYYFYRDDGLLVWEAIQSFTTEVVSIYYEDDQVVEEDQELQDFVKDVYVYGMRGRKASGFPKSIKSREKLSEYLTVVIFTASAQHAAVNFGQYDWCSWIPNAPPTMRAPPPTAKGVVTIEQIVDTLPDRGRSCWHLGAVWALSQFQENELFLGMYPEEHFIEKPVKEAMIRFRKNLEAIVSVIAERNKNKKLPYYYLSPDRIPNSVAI

Homo sapiens [2] = organism: Homo sapiens; experiment: Compound was evaluated for the inhibition of,IL-1beta biosynthesis.; format: functional
Method in brief: (§1)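 Human blood monocytes were isolated by ficoll-hypaque then elutriation and plated at 2×10^6 cells/mL in RPMI 1640 + 5% FBS. Compound in DMSO was added at 10, 3, 1, 0.3 and 0.1 μM for 1 h. Cells were then stimulated with Salmonella typhimurium LPS for about 20 h. Supernatant IL-1 was measured by ELISA and viability by MTT.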

[3] = target: Cyclooxygenase (Bos taurus) (UniProt O62664+O62698)
Crotalus adamanteus [4] = experiment: Compound was evaluated for the inhibition of,PLA2.; format: functional
[5] = Inhibition of IL-1 beta biosynthesis in human monocytes; format: functional, cell-based; method in brief: as §1
[6] = target: Interleukin-1 beta (Homo sapiens) (UniProt P01584); experiment: Compound was evaluated for the inhibition of IL-1 beta release by human monocytes.
Crotalus adamanteus [7] = experiment: Compound was evaluated for the inhibition of PLA2.; format: functional
[8] = target: T2, Polyunsaturated fatty acid 5-lipoxygenase (Rattus norvegicus) (UniProt P12527)
T2 sequence (whole entry): T1 sequence (P12527 whole entry)

[9] = target: T2, Polyunsaturated fatty acid 5-lipoxygenase (Rattus norvegicus); remark: listed apart in the source
Homo sapiens [10] = organism: Homo sapiens; experiment: Compound was evaluated for the inhibition of, IL1-beta biosynthesis.; format: functional; method in brief: as §1
Crotalus adamanteus [11] = experiment: Compound was evaluated for the inhibition of, PLA2.; format: functional
[12] = target: T2, Polyunsaturated fatty acid 5-lipoxygenase (Rattus norvegicus); experiment: Compound was evaluated for the inhibition of 5-LO (lipoxygenase); format: functional
Method in brief: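 Enzyme source was a 1000g supernatant of homogenized RBL-1 cells, dosed to give 3300–3800 dpm net 5-HETE (9–20 μg cell protein/assay). Compound in 5% DMSO/0.2 M Tris pH 8.5 was preincubated with enzyme for 5 min at 37 °C in pH 7.0 phosphate buffer (EDTA, gelatin, glutathione, CaCl2, indomethacin). Then 0.042 mM [14C]arachidonic acid (final) was added, 2 min. Duplicates; IC50 by linear regression over three concentrations.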

Chain of Interleukin-1 beta (Homo sapiens) (P01584 whole entry, looked up): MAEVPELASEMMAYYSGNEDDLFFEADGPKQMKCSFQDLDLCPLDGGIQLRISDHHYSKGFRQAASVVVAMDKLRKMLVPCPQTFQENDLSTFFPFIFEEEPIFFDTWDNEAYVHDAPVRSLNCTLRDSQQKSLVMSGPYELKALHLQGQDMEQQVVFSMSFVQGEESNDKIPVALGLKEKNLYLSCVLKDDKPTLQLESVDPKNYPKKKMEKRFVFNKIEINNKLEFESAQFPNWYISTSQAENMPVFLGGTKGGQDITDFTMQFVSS

Structure (SMILES)	IC50 [1] [µM]	IC50 [5] [µM]	other results
CN(O)/C=C\C(=O)c1cc(C(F)(F)F)cc(C(F)(F)F)c1	0.91	–	–
CC(c1cc2ccccc2s1)N(O)C(N)=O (stereo unspecified) [ZILEUTON]	–	–	ID50 (Homo sapiens [2]): >30 µM; ID50 [3]: > 750 µM; ID50 (Crotalus adamanteus [4]): > 1000 µM
CN(O)/C=C\C(=O)c1ccc2ccccc2c1	1.8	> 10	–
COc1ccc(C(=O)/C(=C\N(C)O)c2ccc(OC)cc2)cc1	> 25	–	–
CON(/C=C\C(=O)c1ccc(F)cc1)Cc1ccccc1	> 25	> 10	–
O=C(/C=C\N(O)C1CCCCC1)c1ccc2ccccc2c1	2.6	> 10	–
CCCCCCCCCCN(O)/C=C\C(=O)c1ccc(F)cc1	13	–	–
O=C(/C=C\N(O)Cc1ccccc1)c1ccc([N+](=O)[O-])cc1	2.5	1.7	–
CC(=O)ON(/C=C\C(=O)c1ccc(-c2ccccc2)cc1)Cc1ccccc1	> 25	> 10	–
COc1ccc2c(c1)c(CC(=O)O)c(C)n2C(=O)c1ccc(Cl)cc1	–	–	ID50 [6]: > 30 µM; ID50 (Crotalus adamanteus [7]): > 1000 µM; ID50 [8]: > 25 µM
O=C(/C=C\N(O)c1ccccc1)c1ccc2ccccc2c1	0.81	–	–
O=C(/C=C\N(O)Cc1ccc(Oc2ccccc2)cc1)C1CC1	1.4	> 10	–
O=C1CCN(c2ccccc2)N1 [PHENIDONE]	–	–	ID50 [9]: 0.48 µM; ID50 (Homo sapiens [10]): >30 µM; ID50 (Crotalus adamanteus [11]): > 1000 µM; ID50 [3]: 6.9 µM
COc1ccccc1C(=O)/C=C\N(Cc1ccccc1)OC	> 25	–	–
CN(O)/C=C\C(=O)c1ccc(-c2ccccc2)cc1	–	> 10	–
CC(=O)ON(/C=C\C(=O)C(C)(C)C)Cc1ccccc1	> 25	–	–
O=C(/C=C\N(O)Cc1ccc(-c2ccccc2)cc1)c1ccc(F)cc1	3	5.2	–
CN(O)/C=C\C(=O)c1ccc(F)cc1	5	5.5	–
O=C(/C=C\N(O)Cc1ccc2ccccc2c1)c1ccc(F)cc1	0.4	7.7	–
CC(=O)ON(C)/C=C\C(=O)c1ccc([N+](=O)[O-])cc1	> 25	–	–
CC(=O)ON(C)/C=C\C(=O)c1ccc(-c2ccccc2)cc1	> 25	–	–
C/C(=C/C(=O)c1ccc(F)cc1)N(O)Cc1ccccc1	0.25	–	–
O=C(/C=C\N(O)Cc1ccc(-c2ccccc2)cc1)C1CC1	1.2	> 10	–
O=C(/C=C\N(O)CCc1ccccc1)c1ccc(F)cc1	0.12	> 10	–
O=C(/C=C\N(O)Cc1ccccc1)c1ccncc1	2	8.9	–
CC(=O)ON(C)/C=C\C(=O)c1ccc(Cl)cc1	> 25	–	–

The next lines start with results.

IC50 [1] [µM]	IC50 [5] [µM]	Structure (SMILES)	other results
> 25	–	O=C(/C=C\NOCc1ccccc1)c1ccc(-c2ccccc2)cc1	–
0.27	> 10	O=C(/C=C\N(O)C1CCCCC1)c1ccc(F)cc1	–
0.55	> 10	CN(O)/C=C\C(=O)c1ccc(Cl)cc1	–
3.1	–	O=C(/C=C\N(O)Cc1ccc(-c2ccccc2)cc1)c1ccco1	–
–	2.8	O=C(/C=C\N(O)Cc1ccccc1)c1ccc(F)cc1	ID50 [6]: 2.8 µM; ID50 (Crotalus adamanteus [7]): > 1000 µM; ID50 [3]: > 750 µM
0.24	> 10	CN(O)/C=C\C(=O)Sc1ccc2ccccc2c1	–
5	> 10	CC(C)(C)C(=O)/C=C\N(O)Cc1ccccc1	–
> 25	> 10	CC(=O)ON(/C=C\C(=O)c1ccc(Cl)cc1)Cc1ccccc1	–
3	–	O=C(/C=C\N(O)Cc1ccc(-c2ccccc2)cc1)c1ccsc1	–
0.25	3.6	O=C(/C=C\N(O)Cc1ccccc1)c1ccc(-c2ccccc2)cc1	–
10	–	CN(O)/C=C\C(=O)c1ccc(OCc2ccccn2)cc1	–
1.7	> 10	O=C(/C=C\N(O)Cc1ccccc1)c1c(Cl)cccc1Cl	–
1.9	–	CN(O)/C=C\C(=O)c1ccc(OCc2ccccc2)cc1 [listing 1 of 2 here]	–
> 25	–	CC(=O)N(/C=C\C(=O)C(C)(C)C)OCc1ccccc1	–
> 25	–	COc1ccccc1/C(O)=C/C=N/OCc1ccccc1	–
> 25	–	O=C(/C=C\NOCc1ccccc1)c1ccc(F)cc1	–
1.5	2.1	O=C(/C=C\N(O)Cc1ccccc1)c1ccc(Cl)cc1	ID50 [6]: 2.1 µM; ID50 (Crotalus adamanteus [7]): > 1000 µM; ID50 [3]: > 750 µM; ID50 [12]: 1.5 µM

IC50 [1] [µM]	IC50 [5] [µM]	Structure (SMILES)	other results
> 25	–	CC(=O)ON(C)/C=C\C(=O)c1ccc(OCc2ccccc2)cc1	–
0.75	–	CCc1c(N(O)/C=C\C(=O)c2ccc3ccccc3c2)ccc2ccccc12	–
1.1	> 10	CN(O)/C=C\C(=O)c1ccc(OCc2ccccc2)cc1 [listing 2 of 2 here]	–
–	5.4	O=C(/C=C\N(O)Cc1ccccc1)c1ccc2ccccc2c1	–
8.9	–	C/C(=C/N(C)O)C(=O)c1ccc(OCc2ccccc2)cc1	–
> 25	> 10	CC(=O)ON(/C=C\C(=O)c1ccc([N+](=O)[O-])cc1)Cc1ccccc1	–
> 25	–	CC(C)(C)/C(O)=C/C=N/OCc1ccccc1	–
2.6	–	O=C(/C=C\N(O)Cc1ccc(OCc2ccccc2)cc1)C1CC1	–
> 25	–	CSc1ccc(C(=O)/C(=C\N(C)O)c2ccc(F)cc2)cc1	–
> 25	> 10	CC(=O)ON(/C=C\C(=O)c1ccc(F)cc1)Cc1ccccc1	–
0.61	3.6	O=C(/C=C\N(O)Cc1ccccc1)c1ccc(Cl)c(Cl)c1	–
1.5	9.9	O=C(/C=C\N(O)Cc1ccc2ccccc2c1)C1CC1	–
> 25	–	O=C(/C=C\N(O)Cc1ccc(-c2ccccc2)cc1)c1cccs1	–
> 25	–	CN(O)/C=C(\C(=O)c1ccccc1)c1ccccc1	–
4.8	–	COC(=O)/C=C\N(O)Cc1ccc(OCc2ccccc2)cc1	–
1.5	> 10	CN(O)/C=C\C(=O)c1ccc([N+](=O)[O-])cc1	–
0.2	> 10	O=C(/C=C\N(O)c1ccccc1)c1ccc(F)cc1	–
